E-selectin induc – E-selectin induction on HUVECs. P16581. HUVEC E-selectin immunofluorescence imaging; normalized: neutral wells 0, TNF-alpha wells 100. activation, % at 7.58 µM. 260,000 compounds, 0.37% hits. AID 686992;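 active = mean E-selectin-positive cell signal at least 10% of the positive control, reached in at least 60% of replicates, without over 20% cell loss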
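Assay system: HUVEC, human umbilical vein endothelial cells / Amount: 3,000 HUVEC/well / Controls: TNF-alpha positive control, DMSO neutral control / Compound dosing: single concentration / Medium: EGM-2 over gelatin coat / Evaluation: percent E-selectin-positive cells / Signal: immunofluorescence imaging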
DENV2 CPE rescue – protects cells from dengue virus 2 cytopathic effect; CPE inhibition, % at 9.99 µM; AID 651640; 350,000 compounds, 1.7% hits; DENV2-infected cells, cytopathic effect rescue, plate reader; in the data active = CPE inhibition above about 20%, passing the limit was not always enough; tested in BHK-21 cells;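 also: 0% = median of neutral control wells and 100% = median of positive control wells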
SIRT5 inh – inhibitors of human sirtuin-5 desuccinylase; 330,000 compounds, 1.1% hits; Purified SirT5, succinyl-peptide AMC, trypsin-coupled fluorescence; Q9NXA8; inhibition, % at 15 µM; in the data active = inhibition above about 15%
* hit, by the source's call; ? = inconclusive; . = no result shown. This is a sample that favours compounds with a hit; in the whole collection about 2.9% have one here.

SMILES	E-selectin induc	DENV2 CPE rescue	SIRT5 inh
COc1ccc(OC)c(S(=O)(=O)NC(C)CCc2ccccc2)c1 (configuration not stated)	0.1	-4.4	-2.2
O=C(Cn1cnc([N+](=O)[O-])c1)c1ccc(F)cc1	2.7	?	1.0
O=C(c1cccnc1)N1CC2(C1)[C@H](c1ccccc1)[C@@H](CO)N2Cc1cccnc1	0.0	-5.1	-6.8
COc1ccc(S(=O)(=O)N(C)C[C@H]2Oc3ccc(NC(=O)Nc4ccc5c(c4)OCO5)cc3CC(=O)N([C@H](C)CO)C[C@H]2C)cc1	36.3*	3.6	1.9
O=C(CSc1nc2ccccc2c(=O)n1-c1ccc(F)cc1F)NC1CC1	-0.2	-2.3	.
C[C@H]1CCCCO[C@H](CN(C)C(=O)CCCN(C)C)[C@@H](C)CN([C@@H](C)CO)C(=O)c2cc(NC(=O)Cc3ccccc3)ccc2O1	.	29.0*	0.4
Cc1ccc(CNC(=O)[C@H](C)N2C(=O)N3CCc4c([nH]c5ccccc45)[C@@]3(C)C2=O)cc1	.	35.4*	-0.9
CO[C@@H]1CN(C)C(=O)c2cc(NC(=O)c3ccccc3)ccc2OC[C@@H](C)N(C(=O)C2CC2)C[C@H]1C	-0.1	0.5	4.7
Cc1sc(NC(=O)c2ccco2)c(C(=O)c2ccc(Cl)cc2)c1C	0.3	0.3	16.0*
CCCNC(=O)N1[C@@H](CO)[C@@H](c2ccccc2)[C@@H]1CNC(=O)c1ccccc1	0.0	2.6	-1.4
COCC(=O)Nc1ccc2c(c1)C(=O)N(C)C[C@@H](OC)[C@H](C)CN(C(C)=O)[C@H](C)CO2	0.2	101.5*	0.8
N#Cc1ccc(-c2nc3c(Cl)cc(C(F)(F)F)cn3c2Cc2ccsc2)cc1	?	-7.8	0.2
O=C(C1CCC1)N1CC[C@H]2[C@H](CO)Nc3ccc(C#Cc4cccc(F)c4)cc3[C@H]21	-0.7	13.0	20.5*
Cc1ccccc1Nc1nc(-c2ccccc2)c(C(=O)Nc2cccnc2)s1	?	1.0	0.1
O=[N+]([O-])c1c(Nc2ccc(O)cc2)cc(Cl)c2nonc12	-0.2	5.7	17.3*
CCOc1ccc(NC(=O)c2ccc(N3CC4CC(C3)c3cccc(=O)n3C4)c(NC(=O)c3ccncc3)c2)cc1 (configuration not stated)	.	0.3	-0.2
CC(C)NC(=O)N(C)C[C@@H]1Oc2ccc(NC(=O)Cn3cnnn3)cc2C(=O)N([C@H](C)CO)C[C@H]1C	58.6*	.	.
O=C1CNC[C@H]2[C@@H](c3ccc(-c4ccccc4F)cc3)[C@H](CO)N12	-0.3	2.9	0.3
C[C@@H]1CN([C@H](C)CO)C(=O)Cc2cc(NC(=O)Cn3cnnn3)ccc2O[C@@H]1CN(C)C(=O)Nc1ccc(F)cc1	-3.5	.	.
CN(C)C(=O)c1cccc(-c2ccccc2[C@@H]2[C@H](C#N)N(C(=O)C3CCCCC3)[C@H]2CO)c1	0.5	73.1*	-1.6
C[C@H](CO)N1C[C@H](C)[C@@H](CN(C)C(=O)Nc2ccc3c(c2)OCO3)Oc2ccc(NC(=O)c3ccncc3)cc2C1=O	.	0.3	-1.9
CCCCN1C=C(C(C)=O)C(=O)CC1	0.1	46.8*	0.2
CN1CCN(CCOc2ccc(-c3ccccc3)cc2)CC1	.	48.9*	-2.2
O=S(=O)(c1cnc(Cl)c(Br)c1)N1CCc2ccccc21	-0.1	-7.8	-0.7
COc1cccc(CNC(=O)C[C@H]2CC[C@@H]3[C@H](COc4ccc(NC(C)=O)cc4C(=O)N3C)O2)c1	-0.1	1.3	.
SMILES	E-selectin induc	DENV2 CPE rescue	SIRT5 inh
O=C(Nc1ccc(F)cc1)N1C[C@@H]2[C@H](c3ccccc31)[C@@H](CO)N2C(=O)c1ccccn1	1.2	-4.0	.
C[C@@H]1CN([C@H](C)CO)C(=O)c2cccc(NS(=O)(=O)c3ccccc3)c2O[C@@H]1CN(C)Cc1ccc(-c2ccccc2)cc1	0.6	-6.9	8.3
O=C(c1cc2c(s1)-c1ccccc1S(=O)(=O)C2)N1CCCC1	0.2	-4.3	-0.5
CCOc1ccc(S(=O)(=O)N/N=C(\C)c2ccc3c(c2)OCO3)cc1	.	-4.4	-1.3
C[C@H](CO)N1C[C@H](C)[C@@H](CN(C)S(=O)(=O)c2ccccc2)Oc2c(NC(=O)Nc3cccc4ccccc34)cccc2C1=O	-0.4	168.4*	2.6
O=C(Nc1ccccc1N1CCCC1)C1=COCCO1	.	-2.1	3.0
O=C(N/N=C/c1cccnc1)c1ccc(Cn2cc([N+](=O)[O-])cn2)o1	.	1.1	1.4
CN(/N=C/c1ccc([N+](=O)[O-])o1)c1ccccc1	.	3.4	6.4
COc1cccc(NC(=O)N(C)C[C@H]2Oc3cc(-c4ccccc4F)ccc3S(=O)(=O)N([C@H](C)CO)C[C@H]2C)c1	.	.	15.6*
C[C@H]1CN([C@@H](C)CO)C(=O)c2cc(NS(=O)(=O)c3ccccc3)ccc2O[C@H]1CN(C)C(=O)Nc1cccc2ccccc12	-0.2	-8.9	4.4
